Among the data in ChEMBL document CHEMBL4411261, “Down-Regulation of the Androgen Receptor by G-Quadruplex Ligands Sensitizes Castration-Resistant Prostate Cancer Cells to Enzalutamide” (J Med Chem, 2018) are ΔTm, Activity and EC50 values, retold here.

Experiment [1] is described as follows: Stabilization of 5'-FAM/3'-TAMRA labelled CTATAGCGCGCTATAG dsDNA (unknown origin) assessed as change in melting temperature t1/2 at 1 uM after 16 hrs in presence of 100 mM K+ by FRET assay. Summed up:
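FRET melting: FAM/TAMRA dual-labelled oligos (0.25 μM) folded in 10 mM lithium cacodylate pH 7.4 with 100 mM KCl (95 °C 5 min, cooled 4 h); ligand added at 1 μM final, 16 h room temperature. FAM emission followed 30−95 °C at 1 °C/min; curves normalized 0 to 1, T1/2 at 0.5 fraction.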

Experiment [2] has as its system Quadruplex DNA. Nature of the experiment: Stabilization of AR G-quadruplex oligonucleotide in human 22Rv1 cells assessed as reduction in AKT1 phosphorylation at S473 residues at IC50 after 48 hrs by Western immunoblot assay. The format is cell-based.
Experiment [3] relates to CWR22R. In words: Effect on JUN mRNA expression in human 22Rv1 cells at IC50 after 48 hrs by RT-PCR analysis. The format is functional, cell-based. A digest of the protocol: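 Transcripts quantified by TaqMan real-time PCR with RNaseP as normalizer; relative quantity versus untreated cells by the 2−ΔΔCt method. Panel genes measured with a 92-gene cancer-mechanism TaqMan array.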

For experiment [4], the system named is CWR22R. In words: Synergistic cytotoxicity against human 22Rv1 cells expressing full length androgen receptor H875Y point mutant assessed as ED50 for Enzalutamide at 0.001 to 0.1 uM after 72 hrs by MTS assay. The format is functional. The following applies: 22Rv1, 72 h, read-out: ED50 (the source's name). Summed up: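 Cells in RPMI-1640 with 10% fetal calf serum were exposed to ligand (0.001−0.1 μM) plus enzalutamide (0.5−50 μM) at a fixed ratio, five concentrations, for 72 h at 37 °C, 5% CO2. Viability read by MTS absorbance at 490 nm after 4 h. Combination index computed at ED50 and ED75 by the Chou–Talalay method.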
Background: Formazan colour is commonly taken as a measure of viable cells.

pEC50: −log10 of the molar value. Activity calls are given as the source filed them. No cut-off for these calls is given here.

What is called ΔTm is the change in melting temperature against a reference sample. Take `CN(C)CCCn1c(=O)c2ccc3c(=O)n(CCCN(C)C)c(=O)c4c5[nH]c6ccccc6[nH]c5c(c1=O)c2c34.Cl.Cl`: in experiment [1], the ΔTm is 1 °C. Moreover, in experiment [2], the result was Active. In addition, the outcome in experiment [3] was inactive. Further, the pEC50 in experiment [4] is 6.54.
